Key:
Format in all cases: functional
NCI-H226 [1] = assay: Growth inhibition of human NCI-H226 cells incubated for 48 hrs by sulforhodamine B assay
How it was run: (§1)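 NCI60 panel at the NCI Developmental Therapeutics Program. Only compounds active in the 10 µM screen went to dose-response testing. GI50, the concentration giving 50% of maximal inhibition of proliferation, and TGI, the concentration giving total growth inhibition, were derived from the dose-response curves.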

RPMI-8226 = assay: Growth inhibition of human RPMI-8226 cells assessed as cell growth at 0.1 uM incubated for 48 hrs by sulforhodamine B assay relative to control; details: read-out: Activity
A549 = assay: Growth inhibition of human A549/ATCC cells assessed as cell growth at 0.01 uM incubated for 48 hrs by sulforhodamine B assay relative to control; details: read-out: Activity
How it was run: (§2)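 NCI Developmental Therapeutics Program NCI60 panel. Compounds that were active in the 10 µM one-dose screen went on to dose–response testing. Growth at each concentration is expressed relative to untreated control (100%). GI50 (concentration giving 50% of maximal inhibition of proliferation) and TGI (concentration giving total growth inhibition) were derived from the curves.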

DU-145 = assay: Growth inhibition of human DU-145 cells assessed as cell growth at 0.01 uM incubated for 48 hrs by sulforhodamine B assay relative to control; details: read-out: Activity; how it was run: as §2
SN12C = assay: Growth inhibition of human SN12C cells assessed as cell growth at 100 uM incubated for 48 hrs by sulforhodamine B assay relative to control; details: read-out: Activity
COLO 205 = assay: Growth inhibition of human COLO 205 cells assessed as cell growth at 0.01 uM incubated for 48 hrs by sulforhodamine B assay relative to control; details: read-out: Activity; how it was run: as §2
SF-539 = assay: Growth inhibition of human SF-539 cells incubated for 48 hrs by sulforhodamine B assay
How it was run: (§3)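 NCI DTP 60-line human tumour panel. Dose-response curves were run only for ligands active in the initial 10 µM screen. GI50 (concentration giving 50% of maximal inhibition of proliferation) and TGI (concentration giving total growth inhibition) were derived from these curves.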

SW-620 [2] = assay: Growth inhibition of human SW-620 cells assessed as cell growth at 0.1 uM incubated for 48 hrs by sulforhodamine B assay relative to control; details: read-out: Activity
LOX IMVI = assay: Growth inhibition of human LOX IMVI cells assessed as cell growth at 0.01 uM incubated for 48 hrs by sulforhodamine B assay relative to control; details: read-out: Activity
TK-10 [3] = assay: Growth inhibition of human TK-10 cells assessed as cell growth at 1 uM incubated for 48 hrs by sulforhodamine B assay relative to control; details: read-out: Activity
U-251 [4] = assay: Growth inhibition of human U-251 cells assessed as cell growth at 0.01 uM incubated for 48 hrs by sulforhodamine B assay relative to control; details: read-out: Activity
K562 = assay: Growth inhibition of human K562 cells assessed as cell growth at 1 uM incubated for 48 hrs by sulforhodamine B assay relative to control; details: read-out: Activity
UO-31 = assay: Growth inhibition of human UO-31 cells incubated for 48 hrs by sulforhodamine B assay; how it was run: as §3
NCI/ADR-RES [5] = assay: Growth inhibition of human NCI/ADR-RES cells assessed as cell growth at 100 uM incubated for 48 hrs by sulforhodamine B assay relative to control; details: read-out: Activity
U-251 [6] = assay: Growth inhibition of human U-251 cells incubated for 48 hrs by sulforhodamine B assay; how it was run: as §3
Hs-578T = assay: Growth inhibition of human Hs-578T cells incubated for 48 hrs by sulforhodamine B assay; how it was run: as §1
SK-OV-3 = assay: Growth inhibition of human SK-OV-3 cells assessed as cell growth at 0.01 uM incubated for 48 hrs by sulforhodamine B assay relative to control; details: read-out: Activity
NCI/ADR-RES [7] = assay: Growth inhibition of human NCI/ADR-RES cells assessed as cell growth at 0.01 uM incubated for 48 hrs by sulforhodamine B assay relative to control; details: read-out: Activity
786-0 = assay: Growth inhibition of human 786-0 cells assessed as cell growth at 0.1 uM incubated for 48 hrs by sulforhodamine B assay relative to control; details: read-out: Activity; how it was run: as §2
NCI-H226 [8] = assay: Growth inhibition of human NCI-H226 cells assessed as cell growth at 100 uM incubated for 48 hrs by sulforhodamine B assay relative to control; details: read-out: Activity
SK-MEL-2 = assay: Growth inhibition of human SK-MEL-2 cells assessed as cell growth at 100 uM incubated for 48 hrs by sulforhodamine B assay relative to control; details: read-out: Activity
TK-10 [9] = assay: Growth inhibition of human TK-10 cells assessed as cell growth at 0.1 uM incubated for 48 hrs by sulforhodamine B assay relative to control; details: read-out: Activity
BT-549 = assay: Growth inhibition of human BT-549 cells assessed as cell growth at 0.01 uM incubated for 48 hrs by sulforhodamine B assay relative to control; details: read-out: Activity
SNB-75 = assay: Growth inhibition of human SNB-75 cells incubated for 48 hrs by sulforhodamine B assay; how it was run: as §3
NCI-H460 = assay: Growth inhibition of human NCI-H460 cells assessed as cell growth at 1 uM incubated for 48 hrs by sulforhodamine B assay relative to control; details: read-out: Activity
NCI/ADR-RES [10] = assay: Growth inhibition of human NCI/ADR-RES cells assessed as cell growth at 1 uM incubated for 48 hrs by sulforhodamine B assay relative to control; details: read-out: Activity
SW-620 [11] = assay: Growth inhibition of human SW-620 cells assessed as cell growth at 0.01 uM incubated for 48 hrs by sulforhodamine B assay relative to control; details: read-out: Activity
MDA-MB-435 = assay: Growth inhibition of human MDA-MB-435 cells assessed as cell growth at 100 uM incubated for 48 hrs by sulforhodamine B assay relative to control; details: read-out: Activity
IGROV-1 = assay: Growth inhibition of human IGROV-1 cells assessed as cell growth at 100 uM incubated for 48 hrs by sulforhodamine B assay relative to control; details: read-out: Activity
NCI-H322M = assay: Growth inhibition of human NCI-H322M cells assessed as cell growth at 1 uM incubated for 48 hrs by sulforhodamine B assay relative to control; details: read-out: Activity
MDA-MB-231 = assay: Growth inhibition of human MDA-MB-231 cells incubated for 48 hrs by sulforhodamine B assay; how it was run: as §1
SK-MEL-28 = assay: Growth inhibition of human SK-MEL-28 cells incubated for 48 hrs by sulforhodamine B assay; how it was run: as §3
HOP-62 = assay: Growth inhibition of human HOP-62 cells assessed as cell growth at 0.01 uM incubated for 48 hrs by sulforhodamine B assay relative to control; details: read-out: Activity
SF-295 = assay: Growth inhibition of human SF-295 cells assessed as cell growth at 100 uM incubated for 48 hrs by sulforhodamine B assay relative to control; details: read-out: Activity
[12] = read-out: LC50 (the source's name)

SMILES: CCc1ccccc1NC(=O)c1sc2nc3c(cc2c1N)C(=O)CCC3
- GI50 (NCI-H226 [1]): 20.1 µM
- TGI (NCI-H226 [1]): > 100 µM
- CC50 (NCI-H226 [1]; [12]): > 100 µM
- growth at 0.1 µM (RPMI-8226): 96%
- growth at 0.01 µM (A549): 97%
- growth at 0.01 µM (DU-145): 105%
- growth at 100 µM (SN12C): 22%
- growth at 0.01 µM (COLO 205): 102%
- GI50 (SF-539): 0.335 µM
- TGI (SF-539): 2.69 µM
- CC50 (SF-539; [12]): > 100 µM
- growth at 0.1 µM (SW-620 [2]): 83%
- growth at 0.01 µM (LOX IMVI): 97%
- growth at 1 µM (TK-10 [3]): 55%
- growth at 0.01 µM (U-251 [4]): 96%
- growth at 1 µM (K562): 22%
- GI50 (UO-31): 14.8 µM
- TGI (UO-31): > 100 µM
- CC50 (UO-31; [12]): > 100 µM
- growth at 100 µM (NCI/ADR-RES [5]): -6%
- GI50 (U-251 [6]): 0.499 µM
- LC50 (concentration killing 50% of cells) (U-251 [6]): > 100 µM
- TGI (U-251 [6]): 29.1 µM
- GI50 (Hs-578T): 0.302 µM
- TGI (Hs-578T): > 100 µM
- CC50 (Hs-578T; [12]): > 100 µM
- growth at 0.01 µM (SK-OV-3): 104%
- growth at 0.01 µM (NCI/ADR-RES [7]): 102%
- growth at 0.1 µM (786-0): 89%
- growth at 100 µM (NCI-H226 [8]): 18%
- growth at 100 µM (SK-MEL-2): 7%
- growth at 0.1 µM (TK-10 [9]): 97%
- growth at 0.01 µM (BT-549): 104%
- GI50 (SNB-75): 0.193 µM
- LC50 (SNB-75): > 100 µM
- TGI (SNB-75): 55.1 µM
- growth at 1 µM (NCI-H460): 9%
- growth at 1 µM (NCI/ADR-RES [10]): 21%
- growth at 0.01 µM (SW-620 [11]): 96%
- growth at 100 µM (MDA-MB-435): -48%
- growth at 100 µM (IGROV-1): 7%
- growth at 1 µM (NCI-H322M): 40%
- GI50 (MDA-MB-231): 1.25 µM
- TGI (MDA-MB-231): > 100 µM
- CC50 (MDA-MB-231; [12]): > 100 µM
- GI50 (SK-MEL-28): 0.001 µM
- LC50 (SK-MEL-28): > 100 µM
- TGI (SK-MEL-28): > 100 µM
- growth at 0.01 µM (HOP-62): 91%
- growth at 100 µM (SF-295): -2%
